In publication PMC5018462 (Brain research, 2016):
Where two headings read alike, the source gives them in different places.

What was measured:
[1] = system: primary murine microglia; test: Microglial uptake by confocal fluorescence microscopy; type: cell-based, murine (C57BL/6); conditions: for uptake by primary microglia, unlabeled Aβ42: immunostained with AF488-conjugated secondary antibody
In short: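 Microglia in glass-bottom dishes in serum- and GM-CSF-free medium at 37 °C. Conditions: 10 µM AF488-Aβ42 over time; various concentrations for 10 min; 5 µM labeled (imaged directly) or unlabeled Aβ42 (Ab9 1:5000, NL493 secondary). Fixed in 3.7% formaldehyde, DAPI, 40X confocal at fixed settings. ImageJ gave background-corrected cell fluorescence, or integrated density per nucleus. Two or three experiments.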

[2] = Solubility during SEC isolation in aCSF; type: physicochemical; conditions: SEC isolation on Superdex 75 in aCSF pH 7.8
In short: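 It stood 30 min–4 h at room temperature and was spun at 18,000g. Supernatant ran on a BSA-coated Superdex 75 column in aCSF at 0.5 mL min−1, A280 monitored, with fractions kept on ice.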

[3] = particularly at physiological pH; ref Jungbauer, et al., 2009; cited from earlier work

## AF488-Aβ42 monomers: Aβ42 monomers labeled at primary amines with Alexa Fluor 488 TFP ester, isolated by SEC
[1]; 5 µM, imaged directly
  uptake by primary microglia, AF488-labeled Aβ42: not taken up readily
[1]; 10 µM, 37 °C, time course, 40X confocal, ImageJ quantitation
  internalization by microglia (confocal): Much lower levels
[2]
  solubility: solubility issues were not encountered

## AF488-N-terminal-labeled Aβ42: N-terminally AF488-labeled Aβ42 of Jungbauer et al., 2009
[3]
  solubility: limited solubility

## unlabeled Aβ42 monomers: Aβ1–42 monomers isolated by SEC in aCSF
[1]; 5 µM
  uptake by primary microglia, unlabeled Aβ42: not taken up readily

## unlabeled Aβ42 protofibrils: Aβ1–42 soluble protofibrils formed in aCSF and isolated by SEC
[1]; 5 µM
  uptake by primary microglia, unlabeled Aβ42: rapid and extensive
